Reference: ChEMBL document CHEMBL1130166, “Synthesis and pharmacological characterization of 3-[2-((3aR,9bR)-cis-6-methoxy-2,3,3a,4,5,9b-hexahydro-1H-benz[e] isoindol-2-yl)ethyl]pyrido-[3',4':4,5]thieno[3,2-d]pyrimidine-2,4 (1H,3H)-dione (A-131701): a uroselective alpha 1A adrenoceptor antagonist for the symptomatic treatment of benign …” (J Med Chem, 1997)

Legend:
[1] = target: T1, Alpha-2A adrenergic receptor (Homo sapiens, UniProt P08913); assay: Binding affinity against human adrenergic receptor subtype Alpha-2A adrenergic receptor using [3H]rauwolscine as radioligand
T1 sequence (P08913 whole entry): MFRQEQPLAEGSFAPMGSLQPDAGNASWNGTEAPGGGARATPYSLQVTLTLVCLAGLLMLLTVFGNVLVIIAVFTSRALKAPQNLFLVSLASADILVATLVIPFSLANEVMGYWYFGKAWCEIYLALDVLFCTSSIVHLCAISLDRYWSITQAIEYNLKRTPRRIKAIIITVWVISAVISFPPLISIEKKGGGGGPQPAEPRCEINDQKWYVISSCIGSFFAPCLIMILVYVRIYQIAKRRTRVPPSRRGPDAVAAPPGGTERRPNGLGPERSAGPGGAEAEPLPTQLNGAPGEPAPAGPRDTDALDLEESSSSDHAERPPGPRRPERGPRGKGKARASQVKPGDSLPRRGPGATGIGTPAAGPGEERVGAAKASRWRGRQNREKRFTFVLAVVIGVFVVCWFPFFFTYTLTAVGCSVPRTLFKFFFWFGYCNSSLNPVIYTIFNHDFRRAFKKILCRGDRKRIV

[2] = target: T2, Alpha-2B adrenergic receptor (Rattus norvegicus, UniProt P19328); assay: Binding affinity against rat Alpha-2B adrenergic receptor using [3H]rauwolscine as radioligand
T2 sequence (P19328 whole entry): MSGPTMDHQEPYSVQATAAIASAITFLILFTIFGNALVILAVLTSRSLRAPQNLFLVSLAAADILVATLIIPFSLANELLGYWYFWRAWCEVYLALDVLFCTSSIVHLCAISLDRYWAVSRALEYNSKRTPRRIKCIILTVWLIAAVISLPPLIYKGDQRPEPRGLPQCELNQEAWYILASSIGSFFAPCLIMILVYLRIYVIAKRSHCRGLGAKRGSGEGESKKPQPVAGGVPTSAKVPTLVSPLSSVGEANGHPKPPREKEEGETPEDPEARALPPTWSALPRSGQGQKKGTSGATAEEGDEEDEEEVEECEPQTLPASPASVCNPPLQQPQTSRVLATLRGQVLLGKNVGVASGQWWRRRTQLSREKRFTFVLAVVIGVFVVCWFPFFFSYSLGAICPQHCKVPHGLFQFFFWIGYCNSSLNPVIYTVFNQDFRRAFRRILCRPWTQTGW

[3] = target: T3, Alpha-1D adrenergic receptor (Homo sapiens, UniProt P25100); assay: Binding affinity against human adrenergic receptor subtype Alpha-1D adrenergic receptor using [3H]prazosin as radioligand
T3 sequence (P25100 whole entry): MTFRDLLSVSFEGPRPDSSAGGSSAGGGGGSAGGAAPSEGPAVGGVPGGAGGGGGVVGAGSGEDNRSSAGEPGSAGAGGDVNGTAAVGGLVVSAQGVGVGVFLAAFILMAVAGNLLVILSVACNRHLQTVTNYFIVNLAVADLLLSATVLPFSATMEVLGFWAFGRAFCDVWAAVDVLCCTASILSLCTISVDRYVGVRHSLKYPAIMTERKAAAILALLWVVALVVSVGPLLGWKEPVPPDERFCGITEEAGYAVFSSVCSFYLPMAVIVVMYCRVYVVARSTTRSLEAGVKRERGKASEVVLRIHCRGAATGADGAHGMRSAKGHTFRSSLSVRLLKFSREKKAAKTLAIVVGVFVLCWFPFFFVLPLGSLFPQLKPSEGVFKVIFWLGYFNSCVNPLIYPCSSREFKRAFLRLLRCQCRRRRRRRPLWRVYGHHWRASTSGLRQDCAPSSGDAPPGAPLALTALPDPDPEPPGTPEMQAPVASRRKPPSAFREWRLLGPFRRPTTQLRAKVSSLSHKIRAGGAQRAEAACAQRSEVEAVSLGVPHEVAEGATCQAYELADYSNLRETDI

Rattus norvegicus = assay: Compound was tested for selectivity in a challenge spontaneously hypertensive rat (SHR) model using an ascending iv dose paradigm
[4] = target: T4, 5-hydroxytryptamine receptor 1F (Rattus norvegicus, UniProt P30940); assay: Binding affinity against 5-hydroxytryptamine 1 receptor using [3H]5-HT as radioligand
T4 sequence (P30940 whole entry): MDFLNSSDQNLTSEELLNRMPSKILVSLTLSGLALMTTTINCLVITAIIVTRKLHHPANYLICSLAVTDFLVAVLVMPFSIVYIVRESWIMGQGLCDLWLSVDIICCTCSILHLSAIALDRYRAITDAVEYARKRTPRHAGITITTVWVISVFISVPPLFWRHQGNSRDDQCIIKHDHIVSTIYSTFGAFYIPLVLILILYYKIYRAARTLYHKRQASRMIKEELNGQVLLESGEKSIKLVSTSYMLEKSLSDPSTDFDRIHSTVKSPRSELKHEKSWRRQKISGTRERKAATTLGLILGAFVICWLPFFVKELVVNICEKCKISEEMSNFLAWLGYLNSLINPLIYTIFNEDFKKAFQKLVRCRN

[5] = target: 5-hydroxytryptamine receptor 2A (Bos taurus, UniProt Q75Z89); assay: Binding affinity against 5-hydroxytryptamine 2 receptor using [3H]ketanserin as radioligand
5-hydroxytryptamine receptor 2A, sequence (Q75Z89 whole entry): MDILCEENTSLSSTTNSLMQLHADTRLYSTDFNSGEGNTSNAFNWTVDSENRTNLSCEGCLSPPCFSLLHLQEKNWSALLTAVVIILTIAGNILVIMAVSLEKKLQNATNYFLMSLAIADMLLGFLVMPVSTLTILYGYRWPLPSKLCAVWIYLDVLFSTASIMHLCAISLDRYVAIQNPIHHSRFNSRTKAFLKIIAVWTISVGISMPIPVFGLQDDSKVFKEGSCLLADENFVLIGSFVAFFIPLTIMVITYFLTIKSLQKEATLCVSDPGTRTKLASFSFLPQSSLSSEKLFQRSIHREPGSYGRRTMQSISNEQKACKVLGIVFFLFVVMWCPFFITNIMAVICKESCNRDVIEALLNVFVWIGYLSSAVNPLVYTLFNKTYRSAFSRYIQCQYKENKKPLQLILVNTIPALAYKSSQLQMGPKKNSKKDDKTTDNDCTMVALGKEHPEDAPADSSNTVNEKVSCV

[6] = target: T5, Alpha-1D adrenergic receptor (Rattus norvegicus, UniProt P23944); assay: In vitro antagonism against Alpha-1D adrenergic receptor using phenylephrine (PE) challenge in rat aorta; format: functional, tissue-based; conditions: read-out: pA2 (converted)
T5 sequence (P23944 whole entry): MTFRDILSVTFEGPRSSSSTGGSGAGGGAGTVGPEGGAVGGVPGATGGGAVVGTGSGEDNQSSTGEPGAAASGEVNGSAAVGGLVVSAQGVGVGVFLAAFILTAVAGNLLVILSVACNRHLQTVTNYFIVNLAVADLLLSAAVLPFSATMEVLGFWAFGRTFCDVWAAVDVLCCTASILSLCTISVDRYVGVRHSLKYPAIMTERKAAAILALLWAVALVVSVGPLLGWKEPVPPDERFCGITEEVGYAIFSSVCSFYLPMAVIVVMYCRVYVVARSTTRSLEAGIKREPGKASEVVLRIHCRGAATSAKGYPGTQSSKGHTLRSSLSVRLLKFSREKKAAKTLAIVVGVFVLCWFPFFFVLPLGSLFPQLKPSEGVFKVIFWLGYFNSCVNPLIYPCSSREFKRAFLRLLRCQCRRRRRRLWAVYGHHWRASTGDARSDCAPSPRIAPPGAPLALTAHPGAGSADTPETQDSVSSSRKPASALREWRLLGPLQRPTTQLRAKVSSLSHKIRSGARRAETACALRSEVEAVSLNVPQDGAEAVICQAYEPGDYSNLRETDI
How it was run: (§1)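 Agonist concentration-response curves were run on the isolated tissue, then repeated in the presence of increasing concentrations of antagonist. pA2 was obtained by Schild analysis.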

[7] = target: T6, Alpha-1B adrenergic receptor (Rattus norvegicus, UniProt P15823); assay: In vitro antagonism against Alpha-1B adrenergic receptor using phenylephrine (PE) challenge in rat spleen; format: functional, tissue-based; conditions: read-out: pA2 (converted); how it was run: as §1
T6 sequence (P15823 whole entry): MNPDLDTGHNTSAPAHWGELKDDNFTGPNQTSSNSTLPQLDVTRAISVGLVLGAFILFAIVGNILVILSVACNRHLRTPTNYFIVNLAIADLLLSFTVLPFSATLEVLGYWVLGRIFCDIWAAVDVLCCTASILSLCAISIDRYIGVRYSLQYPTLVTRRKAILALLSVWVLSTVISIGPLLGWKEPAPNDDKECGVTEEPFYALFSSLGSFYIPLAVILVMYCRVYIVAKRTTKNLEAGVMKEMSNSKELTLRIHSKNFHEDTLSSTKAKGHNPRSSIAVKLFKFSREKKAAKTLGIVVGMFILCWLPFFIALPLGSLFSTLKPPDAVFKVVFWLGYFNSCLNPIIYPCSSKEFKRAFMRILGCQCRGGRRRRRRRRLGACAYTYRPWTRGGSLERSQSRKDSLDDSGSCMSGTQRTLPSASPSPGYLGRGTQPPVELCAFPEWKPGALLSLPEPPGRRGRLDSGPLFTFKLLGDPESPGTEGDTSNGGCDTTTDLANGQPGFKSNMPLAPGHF

[8] = target: Beta-1 adrenergic receptor (Homo sapiens, UniProt P08588); assay: Binding affinity against Beta-1 adrenergic receptor using [3H]DHA as radioligand
Beta-1 adrenergic receptor, sequence (P08588 whole entry): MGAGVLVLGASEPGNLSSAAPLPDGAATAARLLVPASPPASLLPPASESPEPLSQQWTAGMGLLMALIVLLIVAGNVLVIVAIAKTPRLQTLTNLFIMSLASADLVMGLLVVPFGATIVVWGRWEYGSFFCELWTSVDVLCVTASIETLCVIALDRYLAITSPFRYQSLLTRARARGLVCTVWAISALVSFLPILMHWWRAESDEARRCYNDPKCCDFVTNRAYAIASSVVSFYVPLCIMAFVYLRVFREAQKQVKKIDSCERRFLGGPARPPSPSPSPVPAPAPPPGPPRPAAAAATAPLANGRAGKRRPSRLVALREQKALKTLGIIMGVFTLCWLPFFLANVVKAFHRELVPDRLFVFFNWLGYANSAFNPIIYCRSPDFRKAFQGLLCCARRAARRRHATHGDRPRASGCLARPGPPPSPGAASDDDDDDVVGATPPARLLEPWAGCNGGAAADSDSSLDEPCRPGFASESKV

[9] = target: T7, Alpha-1B adrenergic receptor (Homo sapiens, UniProt P35368); assay: Binding affinity against human adrenergic receptor subtype Alpha-1B adrenergic receptor using [3H]prazosin as radioligand
T7 sequence (P35368 whole entry): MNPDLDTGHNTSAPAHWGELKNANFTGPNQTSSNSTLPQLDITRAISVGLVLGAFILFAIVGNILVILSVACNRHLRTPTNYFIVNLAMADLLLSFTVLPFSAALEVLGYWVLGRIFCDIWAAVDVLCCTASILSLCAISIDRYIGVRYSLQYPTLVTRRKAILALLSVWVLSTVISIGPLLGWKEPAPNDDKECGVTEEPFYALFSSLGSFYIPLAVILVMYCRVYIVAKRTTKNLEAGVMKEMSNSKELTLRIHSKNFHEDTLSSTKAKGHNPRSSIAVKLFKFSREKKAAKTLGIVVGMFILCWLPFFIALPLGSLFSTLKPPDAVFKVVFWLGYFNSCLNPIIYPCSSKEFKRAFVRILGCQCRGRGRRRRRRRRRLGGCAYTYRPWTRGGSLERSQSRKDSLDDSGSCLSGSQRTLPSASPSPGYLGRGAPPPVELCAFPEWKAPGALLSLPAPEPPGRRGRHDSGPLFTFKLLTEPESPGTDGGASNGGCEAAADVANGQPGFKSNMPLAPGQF

[10] = target: T8, Alpha-2C adrenergic receptor (Homo sapiens, UniProt P18825); assay: Binding affinity against human Alpha-2C adrenergic receptor using [3H]rauwolscine as radioligand
T8 sequence (P18825 whole entry): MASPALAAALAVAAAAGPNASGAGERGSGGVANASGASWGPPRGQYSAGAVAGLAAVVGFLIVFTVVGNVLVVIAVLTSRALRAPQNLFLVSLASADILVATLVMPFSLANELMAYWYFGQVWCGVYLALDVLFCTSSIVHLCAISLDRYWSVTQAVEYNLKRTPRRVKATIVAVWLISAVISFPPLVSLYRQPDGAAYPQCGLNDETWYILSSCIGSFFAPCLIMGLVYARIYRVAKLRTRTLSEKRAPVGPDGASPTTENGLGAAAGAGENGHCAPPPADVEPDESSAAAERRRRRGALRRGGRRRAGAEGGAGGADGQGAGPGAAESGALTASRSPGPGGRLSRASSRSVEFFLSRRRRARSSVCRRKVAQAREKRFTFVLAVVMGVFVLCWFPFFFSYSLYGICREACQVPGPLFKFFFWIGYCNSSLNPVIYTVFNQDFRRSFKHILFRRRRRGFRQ

[11] = target: Beta-2 adrenergic receptor (Homo sapiens, UniProt P07550); assay: Binding affinity against adrenergic receptor subtype Beta-2 adrenergic receptor using [3H]DHA as radioligand
Beta-2 adrenergic receptor, sequence (P07550 whole entry): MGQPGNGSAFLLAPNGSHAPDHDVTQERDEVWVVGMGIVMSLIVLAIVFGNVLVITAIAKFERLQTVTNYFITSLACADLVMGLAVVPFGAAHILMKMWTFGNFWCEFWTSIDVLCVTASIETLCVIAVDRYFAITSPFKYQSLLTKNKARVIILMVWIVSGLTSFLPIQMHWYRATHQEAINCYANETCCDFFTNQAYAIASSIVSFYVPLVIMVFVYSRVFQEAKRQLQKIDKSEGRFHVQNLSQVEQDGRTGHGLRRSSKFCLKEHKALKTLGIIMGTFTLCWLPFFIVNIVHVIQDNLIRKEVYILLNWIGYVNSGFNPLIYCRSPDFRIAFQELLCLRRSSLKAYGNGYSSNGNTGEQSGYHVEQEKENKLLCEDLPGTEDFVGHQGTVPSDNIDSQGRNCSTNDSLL

D(1A) dopamine receptor = D(1A) dopamine receptor (Mus musculus, UniProt Q61616); assay: Binding affinity against Dopamine receptor D1 using [3H]SCH-23390 as radioligand
D(1A) dopamine receptor, sequence (Q61616 whole entry): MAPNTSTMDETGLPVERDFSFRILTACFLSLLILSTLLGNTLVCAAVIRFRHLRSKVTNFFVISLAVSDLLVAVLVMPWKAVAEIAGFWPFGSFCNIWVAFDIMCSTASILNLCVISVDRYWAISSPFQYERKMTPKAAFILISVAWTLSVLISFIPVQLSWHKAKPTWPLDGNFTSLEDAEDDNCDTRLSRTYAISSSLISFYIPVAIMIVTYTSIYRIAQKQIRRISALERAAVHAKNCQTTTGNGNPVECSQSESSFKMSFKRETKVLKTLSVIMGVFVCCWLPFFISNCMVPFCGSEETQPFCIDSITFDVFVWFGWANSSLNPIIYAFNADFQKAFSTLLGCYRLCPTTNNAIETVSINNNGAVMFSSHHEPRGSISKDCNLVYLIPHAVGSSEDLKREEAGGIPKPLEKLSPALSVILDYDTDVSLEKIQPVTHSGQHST

D(2) dopamine receptor = D(2) dopamine receptor (Homo sapiens, UniProt P14416); assay: Binding affinity against Dopamine receptor D2 using [3H]spiroperidol as radioligand
D(2) dopamine receptor, sequence (P14416 whole entry): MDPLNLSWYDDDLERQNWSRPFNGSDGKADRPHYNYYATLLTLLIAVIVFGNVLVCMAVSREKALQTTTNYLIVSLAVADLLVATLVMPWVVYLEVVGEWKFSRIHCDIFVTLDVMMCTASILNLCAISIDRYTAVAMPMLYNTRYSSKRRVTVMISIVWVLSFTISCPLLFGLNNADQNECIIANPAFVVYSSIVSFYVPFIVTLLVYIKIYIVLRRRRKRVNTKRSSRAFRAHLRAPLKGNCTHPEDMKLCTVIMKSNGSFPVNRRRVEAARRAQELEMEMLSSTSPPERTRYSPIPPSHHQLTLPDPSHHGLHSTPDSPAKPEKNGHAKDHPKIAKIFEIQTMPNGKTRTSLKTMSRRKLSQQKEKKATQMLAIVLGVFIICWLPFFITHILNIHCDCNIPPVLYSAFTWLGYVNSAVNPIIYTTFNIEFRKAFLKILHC

Ki [1] [nM] | Ki [2] [nM] | Ki [3] [nM] | Ki [4] [nM] | Ki [5] [nM] | Kb [6] [nM] | Kb [7] [nM] | Ki [8] [nM] | Ki [9] [nM] | Ki [10] [nM] | Ki [11] [nM] | Ki (D(1A) dopamine receptor) [nM] | Ki (D(2) dopamine receptor) [nM] | Compound | pED50 (Rattus norvegicus)
1500 | 7.7 | 0.85 |  |  |  |  |  |  |  |  |  |  | COc1cc2nc(N3CCN(C(=O)C4CCCO4)CC3)nc(N)c2cc1OC (stereo not given) [TERAZOSIN] | 6.64
94.9 | 13.1 | 0.97 | 3380 | 83 | 0.776 | 12.9 | 10600 | 6.95 | 16.6 | 3870 | 717 | 19.7 | COc1cccc2c1CC[C@H]1CN(CCn3c(=O)[nH]c4c(sc5cccnc54)c3=O)C[C@@H]21 | 5.33
13.4 | 6.8 | 0.058 |  |  |  | 0.204 |  | 0.61 | 7.9 |  |  |  | CCOc1ccccc1OCCN[C@H](C)Cc1ccc(OC)c(S(N)(=O)=O)c1 [TAMSULOSIN] | 7.33
